# Assay results from different studies.
# Target: Histamine H1 receptor (HRH1, Homo sapiens, UniProt P35367)
Structure (SMILES),test,conditions,Ki [nM]
CN(C)CCOC1c2ccccc2CCc2ccccc21,"cell-free assay, radioligand",,1.26
O=C1CCCc2cc(OCc3ccc(OCCCN4CCCCC4)cc3)ccc21,"ligand displacement, radioligand",cell membranes,1970
CC(C)c1nc2cc(OCCCCN3CCN(c4cccc5c4OCCO5)CC3)ccc2s1,"ligand displacement, radioligand",,52
CN(C)c1ccc(/C=C/C=C2\CCc3ccc(OCc4ccc(OCCCN5CCCCC5)cc4)cc3C2=O)cc1,"ligand displacement, radioligand",cell membranes,1840
CNc1nc2cc(OCCCCN3CCC(c4cccc(Cl)c4Cl)CC3)ccc2s1,"ligand displacement, radioligand",,28
O=C1NC(c2ccccc2)(c2ccccc2)C(=O)N1CCCN1CCCCC1,"ligand displacement, radioligand",cell membranes,6310
CN1CCC(=C(c2ccccc2)c2ccccc2)CC1,"cell-free assay, radioligand",,3.16
N#Cc1cc(Cn2c(N3CCCC3)nc3ccccc32)ccc1F,"cell-free assay, radioligand",,2570
CCCCCCCNCCCc1ccc([N+](=O)[O-])cc1,"ligand displacement, radioligand",,9200
CN(C)c1ccc(/C=C/C=C2\CCc3cc(OCc4ccc(OCCCN5CCCCC5)cc4)ccc3C2=O)cc1,"ligand displacement, radioligand",cell membranes,1370
CN1CCC(=C2c3ccccc3CCc3ccccc32)CC1,"cell-free assay, radioligand",,0.251
CN(C)c1ccc(/C=C2\CCc3ccc(OCCCN4CCCCC4)cc3C2=O)cc1,"ligand displacement, radioligand",cell membranes,2140
CN1CCC(=C2c3ccccc3CCc3cccnc32)CC1,cell-free assay,,0.0631
